Assay outcomes: PubChem, several laboratories
AHR act: activates the human aryl hydrocarbon receptor; AHR-responsive luciferase reporter cells, luminescence; activation, % at 5 µM; 320,000 compounds, 2.5% hits; in the data active = activation above about 47%;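 also: 0% = vehicle wells and 100% = reference agonist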
NF-kB expr up: raises NF-kB expression in human neuronal cells; NF-kB reporter expression; stronger effect = higher value; fold change at 12.5 µM; 190,000 compounds, 1.6% hits; AID 1239; in the data active = fold change above about 3.3
STAT1 act: activators of IFN-gamma induced STAT1 signaling. NIH 3T3 STAT1-luciferase reporter, luminescence; 100% = IFN-gamma alone, no compound. activation (% of control), % at 5.5 µM. 200,000 compounds, 2.6% hits. AID 932;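 active = activation above the screen-wide mean activation plus 3 SD, cut at about 130% in these data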;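 also: raw ratio to IFN-gamma control signal so 100% means no change and 0% no light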
APP 5'UTR act: APP 5'UTR luciferase reporter activation; SH-SY5Y APP 5'UTR luciferase reporter, luminescence; zero percent = DMSO vehicle wells; activation, % at 2 µM; 190,000 compounds, 1% hits;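 active = activation above a set limit, based on mean plus 3 SD of controls, cut at about 140% in these data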
MDM2 E3 inh: Mdm2 E3 ligase (human) inhibition | 210,000 compounds, 0.11% hits | cell-based MDM2 ubiquitination luciferase reporter, 2 h; 0 = plate control, 100 = twice control, blank-subtracted | Q00987 | signal enhancement, % at 5 µM;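 active = signal enhancement of 30% or more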;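 also: luminescence tracks abundance of the self-degrading MDM2-luciferase fusion protein; higher signal means inhibition of MDM2 E3 ligase activity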
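system = mammalian cells stably expressing self-ubiquitinating, self-degrading MDM2 E3–luciferase fusion | quantity = 2000 cells per well seeded | incubation = 4 h cell settling then 2 h compound exposure, 37 °C | signal = SteadyLite luminescence, 15 min reagent step | benchmarks = plate control and blank wells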
PERK inh: human PERK inhibition, primary cell-based screen; inhibition, % at 5.6 µM; 220,000 compounds, 0.17% hits; Q9NZJ5; CHO PERK-DD fusion, SEAP luminescence translation reporter; AID 1416;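 active = inhibition above the mean inhibition of all tested compounds plus 3 SD, set separately per screening campaign, cut at about 2.9% in these data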;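 also: PERK kinase domain activated by AP20187 dimerizer at 100 nM; 0% = DMSO with dimerizer and 100% = rapamycin at 8.4 µM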
Target sequence (Q9NZJ5 whole entry, looked up, the tested form may be a part): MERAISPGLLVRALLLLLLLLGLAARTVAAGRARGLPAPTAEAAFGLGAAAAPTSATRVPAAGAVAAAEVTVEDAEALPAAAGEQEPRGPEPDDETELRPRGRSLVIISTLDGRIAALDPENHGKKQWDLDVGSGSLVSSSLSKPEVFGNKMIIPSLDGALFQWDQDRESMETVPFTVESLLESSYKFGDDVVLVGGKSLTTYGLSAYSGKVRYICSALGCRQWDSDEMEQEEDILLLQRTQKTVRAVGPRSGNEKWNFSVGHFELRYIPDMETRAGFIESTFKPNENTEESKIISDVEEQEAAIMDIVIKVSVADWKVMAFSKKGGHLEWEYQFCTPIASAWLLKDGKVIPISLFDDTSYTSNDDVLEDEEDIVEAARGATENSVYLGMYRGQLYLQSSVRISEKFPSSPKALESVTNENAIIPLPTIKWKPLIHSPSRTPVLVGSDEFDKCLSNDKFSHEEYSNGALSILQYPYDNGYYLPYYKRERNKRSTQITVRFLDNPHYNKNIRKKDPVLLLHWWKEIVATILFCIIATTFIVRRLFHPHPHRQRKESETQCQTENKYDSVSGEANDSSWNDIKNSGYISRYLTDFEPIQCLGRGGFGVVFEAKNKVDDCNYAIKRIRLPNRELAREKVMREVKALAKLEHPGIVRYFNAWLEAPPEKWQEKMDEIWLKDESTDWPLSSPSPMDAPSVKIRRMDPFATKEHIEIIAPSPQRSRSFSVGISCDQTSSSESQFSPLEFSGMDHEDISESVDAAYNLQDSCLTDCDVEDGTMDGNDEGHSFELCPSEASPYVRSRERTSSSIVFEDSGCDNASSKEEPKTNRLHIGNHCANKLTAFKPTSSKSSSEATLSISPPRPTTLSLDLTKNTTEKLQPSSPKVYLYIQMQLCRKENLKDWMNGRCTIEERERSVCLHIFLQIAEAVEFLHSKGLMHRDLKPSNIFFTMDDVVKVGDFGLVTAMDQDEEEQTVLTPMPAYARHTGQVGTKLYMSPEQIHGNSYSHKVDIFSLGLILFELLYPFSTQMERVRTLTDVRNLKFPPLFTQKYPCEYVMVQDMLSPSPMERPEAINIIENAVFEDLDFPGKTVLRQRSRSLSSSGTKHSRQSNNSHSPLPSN
Numbers without * were called inactive; nt = no result shown. The list is not random: actives were taken first. Their share in the collection is about 4.5%.

SMILES	AHR act	NF-kB expr up	STAT1 act	APP 5'UTR act	MDM2 E3 inh	PERK inh
Cc1ccc(Nc2nc(N)nc(CSc3ncccn3)n2)cc1	67.8*	5.39*	130.5*	104.1	-5.8	0.1
COCc1ccc(C(=O)N2CCCC(Nc3ccc4c(c3)OCCO4)C2)o1 (stereo not drawn)	10.5	nt	nt	nt	nt	nt
COc1ccc(CN2CCOCC2)cc1OC	1.4	1.19	108.1	-3.3	nt	0.4
CCCC(=O)Nc1c(C(=O)OCC)[nH]c2ccccc12	58.1*	1.04	90.2	-2.4	-4.4	1.0
CC(C)c1nc2oc3ccccc3c(=O)c2c(=O)n1-c1ccccc1	103.3*	1.71	102.9	18.6	-11.2	0.4
Cc1ccnc(SCC(=O)NC2CCCCCC2)n1	-2.2	nt	nt	nt	nt	nt
Cc1csc(NC(=O)CSc2nnc(-c3ccccc3)o2)n1	6.5	3.07	126.5	136.0*	-6.8	1.1
O=C(NC1CCS(=O)(=O)C1)c1cccnc1 (stereo not drawn)	2.1	1.28	103.0	10.2	-12.2	0.6
Cc1oc2cc3c(C(=O)N4CCCCC4)c(C)oc3cc2c1C(=O)N1CCCCC1	-3.8	0.88	139.1*	71.4	-27.1	0.3
Cc1cc(C)c(C)c(S(=O)(=O)N2CCC(C(=O)N3CCCCCCC3)CC2)c1C	0.7	nt	nt	nt	nt	nt
COC(=O)N=Nc1c(O)[nH]c2ccc(Br)cc12	69.5*	nt	nt	nt	-6.5	0.3
CCCN(C(=O)c1ccco1)c1nnc(-c2cccc(C)c2)s1	2.3	1.68	99.3	47.9	-1.7	0.6
OCCCNc1nc(-c2ccccc2)nc2c1oc1ccccc12	50.1*	nt	nt	nt	0.8	-1.9
Cc1nc2sc(-c3ccccc3)cc2c(=O)[nH]1	6.6	3.53*	76.9	156.8*	-71.1	-0.1
COc1ccc(CC(=O)NNc2ncnc3c2cnn3-c2ccccc2)cc1	51.1*	1.1	103.7	-6.0	5.3	-0.1
CC(=O)c1c(C)[nH]c(C(=O)Nc2ccc3c(c2)OCCO3)c1C	53.7*	5.47*	138.4*	193.4*	-35.4	0.0
CCOc1ccc2nc(N3C(=O)/C(=C/c4ccccc4)NC3=S)sc2c1	16.8	1.86	137.3*	36.9	-12.6	0.8
Cc1ccc(/C=N/Nc2ccc(Cl)c(C(=O)O)c2)s1	2.7	7.95*	143.4*	166.1*	11.0	-0.4
CCC(=O)Nc1ccc(-c2cc3ccccc3oc2=O)cc1	-14.9	2.65	143.1*	-17.0	-9.5	0.8
Cc1ccc(C(=O)NC2CCCCC2)cc1S(=O)(=O)N1CCCC1	4.8	nt	nt	nt	nt	nt
Oc1[nH]c2ccccc2c1N=Nc1ccc(C(F)(F)F)cn1	55.3*	1.43	115.5	29.4	3.1	1.6
O=C1NC2(C=Cc3c(ccc4ccccc34)O2)Oc2ccccc21 (stereo not drawn)	-2.0	1.46	140.7*	3.2	0.8	1.9
C=CCOn1c(=O)c(-c2cc3ccccc3o2)[n+]([O-])c2ccccc21	63.7*	1.54	116.9	33.0	-20.5	0.2
Cc1cc(Nc2ccc(Br)cc2F)n2nc(C)nc2n1	55.8*	1	100.2	-19.7	-13.5	-0.2
Nc1ccc2c(c1)Nc1ccccc1CC2	49.8*	1.5	93.8	15.4	8.9	1.0
SMILES	AHR act	NF-kB expr up	STAT1 act	APP 5'UTR act	MDM2 E3 inh	PERK inh
N/C(=N\OC(=O)c1cccc([N+](=O)[O-])c1)c1ccccn1	68.2*	2.31	132.9*	77.2	-18.7	0.5
COc1cc(Nc2ncnc(N)n2)cc(OC)c1	10.5	nt	nt	nt	-12.8	0.5
O=C(NNC(=O)c1ccccc1-n1cccc1)c1ccc(Cl)cc1	62.0*	1.02	102.7	-0.3	-14.1	0.5
CC(=O)c1ccc(S(=O)(=O)N(Cc2cc3cc4c(cc3[nH]c2=O)OCCO4)CC2CCCO2)cc1 (stereo not drawn)	2.7	1.65	129.4*	25.7	-5.2	0.3
Cn1c(Cl)c(C(=O)Nc2ccc(Cl)cc2)c2ccccc21	57.2*	1.29	107.2	20.4	-3.3	0.6
CCOc1ccc(Cn2ccnc2)cc1[N+](=O)[O-]	63.6*	1.09	100.1	-3.6	-31.4	0.5
O=C(Nc1nc2c(Cl)c(Cl)ccc2s1)C1CC1	48.4*	nt	nt	nt	nt	nt
COc1ccc(-n2nnnc2SCC(=O)NCc2ccco2)cc1OC	1.3	1.43	97.0	2.5	-0.1	-0.1
CC(=NCCc1ccccc1)C1=C(O)CCC1=O	0.6	1.35	94.1	-5.0	-20.2	-0.7
Cc1ccc(-c2csc(NC(=S)NC(=O)c3cccs3)n2)cc1	1.1	1.05	106.3	-3.1	0.0	1.1
Cc1nc(-c2ccccc2)nc2sc(C(=O)c3ccc(F)cc3)c(N)c12	16.4	nt	nt	nt	-11.8	0.5
O=C(CC(=O)Nc1ccc(Cl)cc1)N/N=C\c1cccc(F)c1	1.8	nt	nt	nt	nt	nt
CCOc1ccccc1NC(=S)NNS(=O)(=O)c1c(C)cc(C)cc1C	4.8	1.36	102.9	3.1	-6.7	2.1
Cn1nnnc1SCc1ccc(C(=O)Nc2ccccc2F)cc1	-5.6	1.49	106.4	44.4	-17.3	1.9
CCn1cc(Cl)c(C(=O)Nc2ccc3c(c2)OCCO3)n1	11.4	4.13*	106.1	137.2*	-17.5	0.9
Cc1c(C(=O)N2CCN(c3ccc(F)cc3)CC2)sc2nc(-c3ccccc3)cn12	3.5	1.13	100.8	18.1	-17.1	-0.1
C/C(=N\NC(=O)CCC(=O)N/N=C(\C)c1ccc(C)o1)c1ccc(C)o1	74.2*	nt	nt	nt	nt	nt
Cc1cc(C(=O)NCc2ccco2)no1	4.3	1.19	95.5	-1.5	-2.7	-0.1
COc1ccc(S(=O)(=O)N2CCCC(C(=O)NCCN3CCOCC3)C2)cc1C (stereo not drawn)	0.8	nt	nt	nt	nt	nt
Cn1cc(SCC(=O)Nc2ccc3c(c2)OCO3)c2ccccc21	35.0	1.09	83.7	4.5	-12.8	1.8
O=C(O)c1ccc(N=NNc2cccc([N+](=O)[O-])c2)cc1	9.1	4.07*	142.8*	83.1	-20.9	-0.6
O=C1COc2ccc(C(=O)/C=C/c3ccccc3)cc2N1	-5.6	3.32*	97.8	5.8	-4.5	0.7
COc1ccc(/C=N/Nc2nnc(Cc3ccc(OC)c(OC)c3)c(=O)[nH]2)cc1OC	4.2	1.02	101.5	-14.9	2.9	0.1
CC1(C)Oc2ccc(C(=O)NC3CC3)cc2N(CC(=O)N2CCOCC2)C1=O	74.3*	1.17	96.2	19.7	-15.9	1.9
CC1CCN(C(=O)CN2C(=O)NC3(CCCCCC3)C2=O)CC1	2.1	nt	nt	nt	nt	nt
Cc1nc(NC(=O)c2ccco2)sc1C(=O)O	8.0	nt	nt	nt	nt	nt
O=C1Nc2ccccc2/C1=C/c1cnc(-c2ccccc2)[nH]1	72.6*	nt	nt	nt	-14.4	-0.7
c1ccc(CNc2ncnc3c2oc2ccccc23)nc1	17.6	1.34	132.0*	55.2	-12.9	-0.2
CCCn1c(NC(=O)c2ccc(F)cc2)nc2ccccc21	52.8*	1.47	118.9	86.6	-5.2	0.0
